The values that follow come from ChEMBL document CHEMBL1772961, “Discovery of dual target inhibitors against cyclooxygenases and leukotriene A4 hydrolyase” (J Med Chem, 2011).

A word on the IC50: it is the concentration at which inhibition is half-maximal.

Where only a bound is given, the exact number is not on record here.

Test [1] has as its target Prostaglandin G/H synthase 1 (Homo sapiens, UniProt P23219). Kind of test: Inhibition of purified COX1 assessed as formation of oxidized TMPD during reduction og PGG2 to PGH2 preincubated for 15 mins by chromogenic assay. In a few lines:
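Purified COX-1, approx 20 units, in 100 mM Tris pH 8 with 2 mM genapol X-100 and 1 μM hematin. Compounds in DMSO (5% final) preincubated 15 min at 25 °C. TMPD then added, reaction started with arachidonic acid. Initial rate of TMPD oxidation read at 610 nm over first 36 s. Nonenzymatic oxidation without enzyme subtracted before computing percent inhibition.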

Test [2] has as its target T1, Prostaglandin G/H synthase 2 (Homo sapiens, UniProt P35354).
T1 sequence (P35354 whole entry): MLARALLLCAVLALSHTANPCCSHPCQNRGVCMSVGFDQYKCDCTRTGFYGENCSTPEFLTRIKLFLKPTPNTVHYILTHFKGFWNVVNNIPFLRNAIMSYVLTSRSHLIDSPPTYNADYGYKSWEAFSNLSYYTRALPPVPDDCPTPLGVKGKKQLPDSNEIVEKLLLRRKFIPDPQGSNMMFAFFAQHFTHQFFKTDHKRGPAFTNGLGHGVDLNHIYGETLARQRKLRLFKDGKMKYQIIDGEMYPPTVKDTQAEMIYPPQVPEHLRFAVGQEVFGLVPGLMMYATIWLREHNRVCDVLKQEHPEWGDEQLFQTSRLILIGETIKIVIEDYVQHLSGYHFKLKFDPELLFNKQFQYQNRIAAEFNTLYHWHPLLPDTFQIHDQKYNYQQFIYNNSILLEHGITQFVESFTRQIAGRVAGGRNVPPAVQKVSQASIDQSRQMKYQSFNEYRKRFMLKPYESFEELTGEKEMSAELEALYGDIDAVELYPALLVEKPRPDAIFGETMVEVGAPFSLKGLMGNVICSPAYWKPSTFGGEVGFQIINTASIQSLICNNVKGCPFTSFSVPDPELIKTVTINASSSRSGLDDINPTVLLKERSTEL
Description: Inhibition of purified COX2 assessed as formation of oxidized TMPD during reduction og PGG2 to PGH2 preincubated for 15 mins by chromogenic assay.

Test [3] deals with T2, Leukotriene A-4 hydrolase (Homo sapiens, UniProt P09960).
T2 sequence (P09960 whole entry): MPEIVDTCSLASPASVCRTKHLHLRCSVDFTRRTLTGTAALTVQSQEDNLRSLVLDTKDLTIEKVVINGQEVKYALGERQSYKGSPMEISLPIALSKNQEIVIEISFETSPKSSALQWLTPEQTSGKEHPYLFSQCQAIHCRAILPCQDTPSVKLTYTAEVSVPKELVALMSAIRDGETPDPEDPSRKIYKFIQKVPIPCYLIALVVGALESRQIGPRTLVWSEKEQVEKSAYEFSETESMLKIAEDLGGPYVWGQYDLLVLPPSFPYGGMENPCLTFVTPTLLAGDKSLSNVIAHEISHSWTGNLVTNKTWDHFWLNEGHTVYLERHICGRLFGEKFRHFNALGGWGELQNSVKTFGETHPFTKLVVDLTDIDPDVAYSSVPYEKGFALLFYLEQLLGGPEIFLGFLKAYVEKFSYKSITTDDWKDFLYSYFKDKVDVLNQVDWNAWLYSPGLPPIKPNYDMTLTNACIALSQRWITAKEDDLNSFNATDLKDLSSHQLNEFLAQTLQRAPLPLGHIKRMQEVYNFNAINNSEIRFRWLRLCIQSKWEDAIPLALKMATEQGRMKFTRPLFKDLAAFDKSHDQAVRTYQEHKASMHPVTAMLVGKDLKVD
Description: Inhibition of human LTA4 hydrolase activity assessed as LTB4 production after 15 mins by ELISA.

Test [4] deals with T1, Prostaglandin G/H synthase 2. Kind of test: Inhibition of COX2 in human whole blood assessed as inhibition of LPS-induced PGE2 production after 24 hrs by ELISA. In general terms: In an ELISA, binding on a coated surface is turned into a signal by an enzyme label.
The target of test [5] is T2, Leukotriene A-4 hydrolase. Kind of test: Inhibition of LTA4 hydrolase in human whole blood assessed as inhibition of calcium ionophore A23187-induced LTB4 production after 0.5 hrs by ELISA.

Prostaglandin G/H synthase 1, sequence (P23219 whole entry): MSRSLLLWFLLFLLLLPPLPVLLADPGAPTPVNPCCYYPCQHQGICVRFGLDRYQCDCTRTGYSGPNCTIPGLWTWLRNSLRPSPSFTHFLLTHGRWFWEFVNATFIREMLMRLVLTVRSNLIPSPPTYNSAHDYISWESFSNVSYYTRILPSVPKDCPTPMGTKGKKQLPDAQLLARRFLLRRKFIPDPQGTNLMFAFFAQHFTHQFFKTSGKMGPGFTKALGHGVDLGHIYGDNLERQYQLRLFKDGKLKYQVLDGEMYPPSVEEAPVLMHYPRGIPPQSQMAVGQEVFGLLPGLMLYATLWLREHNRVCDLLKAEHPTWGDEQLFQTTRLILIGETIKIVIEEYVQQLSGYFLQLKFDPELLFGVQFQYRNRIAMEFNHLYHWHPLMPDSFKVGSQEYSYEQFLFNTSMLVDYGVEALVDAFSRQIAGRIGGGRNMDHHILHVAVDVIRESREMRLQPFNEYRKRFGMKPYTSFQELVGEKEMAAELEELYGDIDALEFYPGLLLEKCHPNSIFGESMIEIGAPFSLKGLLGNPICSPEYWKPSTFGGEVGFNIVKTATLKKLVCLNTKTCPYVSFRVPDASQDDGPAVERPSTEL

Take `CS(=O)(=O)Nc1ccc(Oc2ccc(OCCN3CCCC3)cc2)cc1`: the IC50 in test [1] was over 100 µM; in test [2], over 100 µM; in test [3], 3.4 µM; in test [4], over 100 µM; in test [5] it was 2.1 µM.

Turning to `c1cnc(Oc2ccc(OCCN3CCCC3)cc2)cn1`, the 50% inhibitory concentration (IC50) in test [1] was over 100 µM; in test [2] it was 61.6 µM; in test [3] it was 4.3 µM; in test [4] it was over 100 µM; in test [5] it was over 100 µM.

In the case of `Brc1ccc(Oc2ccc(OCCN3CCCC3)cc2)cc1`, the IC50 in test [1] was over 100 µM; in test [2], over 100 µM; in test [3], 0.11 µM; in test [4], 5.1 µM; in test [5], 0.29 µM.

`O=[N+]([O-])c1ccc(Oc2ccc(OCCN3CCCC3)cc2)c([N+](=O)[O-])c1`: the concentration for half-maximal inhibition (IC50) in test [1], in test [2], in test [3], in test [4] and in test [5] was over 100 µM throughout.

Take `CS(=O)(=O)c1ccc(Oc2ccc(OCCN3CCCC3)cc2)c([N+](=O)[O-])c1`: the IC50 in test [1], in test [2], in test [3], in test [4] and in test [5] was over 100 µM in each case.

Take `O=[N+]([O-])c1ccc(Oc2ccc(OCCN3CCCC3)cc2)cc1`: the IC50 in test [1] was 20.4 µM; in test [2], 35.3 µM; in test [3], 0.37 µM; in test [4] it was over 100 µM; in test [5] it was 0.69 µM.

Take `Clc1ccc(Oc2ccc(OCCN3CCCC3)cc2)cc1`: the IC50 in test [1] is over 100 µM; in test [2] it was over 100 µM; in test [3] it was 0.04 µM; in test [4], 22 µM; in test [5], 0.73 µM.

In the case of `Nc1cccc(Oc2ccc(OCCN3CCCC3)cc2)c1`, the 50% inhibitory concentration (IC50) was over 100 µM in test [1]; over 100 µM in test [2]; 0.69 µM in test [3]; over 100 µM in test [4]; 0.97 µM in test [5].

For `c1ccc(Oc2ccc(OCCN3CCCC3)cc2)cc1`, the IC50 in test [1] is over 100 µM; in test [2], over 100 µM; in test [4], over 100 µM; in test [5] it was 0.78 µM.

As for `CS(=O)(=O)N(c1ccccc1Oc1ccc(OCCN2CCCC2)cc1)S(C)(=O)=O`, the IC50 in test [1], in test [2], in test [3], in test [4] and in test [5] was over 100 µM throughout.

On to `FC(F)(F)c1cccc(Oc2ccc(OCCN3CCCC3)cc2)c1`, for which the IC50 in test [1] was over 100 µM; in test [2], over 100 µM; in test [3] it was 0.54 µM; in test [4], over 100 µM; in test [5], over 100 µM.

As to `CN(c1ccccc1Oc1ccc(OCCN2CCCC2)cc1)S(C)(=O)=O`, the IC50 in test [1] is over 100 µM; in test [2], 92 µM; in test [3], over 100 µM; in test [4], over 100 µM; in test [5], over 100 µM.

Take `Nc1ccc(Oc2ccc(OCCN3CCCC3)cc2)cc1`: the half-maximal inhibitory concentration (IC50) in test [1] was 1.9 µM; in test [2], 36.3 µM; in test [3], 0.32 µM; in test [4], over 100 µM; in test [5] it was 0.029 µM.

On to `c1ccc(Oc2ccc(OCCN3CCCC3)cc2)nc1`, for which the IC50 in test [1] is over 100 µM; in test [2] it was 34.4 µM; in test [3] it was 0.77 µM; in test [4], over 100 µM; in test [5] it was 0.18 µM.

Turning to `CS(=O)(=O)c1ccc(Oc2ccc(OCCN3CCCC3)cc2)cc1`, the IC50 in test [1], in test [2], in test [3], in test [4] and in test [5] was over 100 µM throughout.

As for `c1cc(Oc2ccc(OCCN3CCCC3)cc2)ccn1`, the IC50 was over 100 µM in test [1]; over 100 µM in test [2]; 0.58 µM in test [3]; over 100 µM in test [4]; 0.67 µM in test [5].

For `CS(=O)(=O)c1cccc(Oc2ccc(OCCN3CCCC3)cc2)c1`, the half-inhibitory concentration (IC50) in test [1], in test [2], in test [3], in test [4] and in test [5] was over 100 µM throughout.

As to `Fc1ccc(Oc2ccc(OCCN3CCCC3)cc2)cc1`, the IC50 in test [1] was over 100 µM; in test [2], over 100 µM; in test [3], 0.08 µM; in test [4] it was over 100 µM; in test [5], 0.99 µM.

In the case of `CS(=O)(=O)Nc1ccc([N+](=O)[O-])cc1Oc1ccccc1` [NIMESULIDE], the IC50 in test [3] and in test [5] was over 100 µM each time.

Turning to `O=[N+]([O-])c1cccnc1Oc1ccc(OCCN2CCCC2)cc1`, the IC50 in test [1] was over 100 µM; in test [2], over 100 µM; in test [3], 2.5 µM; in test [4], over 100 µM; in test [5], 34 µM.

For `O=[N+]([O-])c1cccc(Oc2ccc(OCCN3CCCC3)cc2)c1`, the IC50 was over 100 µM in test [1]; over 100 µM in test [2]; 0.47 µM in test [3]; 13 µM in test [4]; 1.4 µM in test [5].

For the compound `Nc1ccccc1Oc1ccc(OCCN2CCCC2)cc1`, the IC50 in test [1] is over 100 µM; in test [2] it was over 100 µM; in test [3], 0.63 µM; in test [4] it was over 100 µM; in test [5], 0.11 µM.

Regarding `FC(F)(F)c1ccccc1Oc1ccc(OCCN2CCCC2)cc1`, the IC50 in test [1] was over 100 µM; in test [2] it was 41.4 µM; in test [3], 0.22 µM; in test [4], 5 µM; in test [5], 0.73 µM.

`CS(=O)(=O)N(c1cccc(Oc2ccc(OCCN3CCCC3)cc2)c1)S(C)(=O)=O`: the IC50 in test [1], in test [2], in test [3], in test [4] and in test [5] was over 100 µM each time.

For the compound `CS(=O)(=O)c1ccccc1Oc1ccc(OCCN2CCCC2)cc1`, the IC50 in test [1], in test [2], in test [3], in test [4] and in test [5] was over 100 µM in each case.

Regarding `O=[N+]([O-])c1ccccc1Oc1ccc(OCCN2CCCC2)cc1`, the IC50 in test [1] came out at 61 µM; in test [2], 7.7 µM; in test [3], 0.68 µM; in test [4] it was 8.4 µM; in test [5], 6.9 µM.

`FC(F)(F)c1ccc(Oc2ccc(OCCN3CCCC3)cc2)cc1`: the IC50 in test [1] was over 100 µM; in test [2] it was over 100 µM; in test [3], 0.39 µM; in test [4], over 100 µM; in test [5], 2 µM.
